What all share (assay type): functional
Assay [1] relates to Staphylococcus aureus. Nature of the assay: Minimum inhibitory concentration against methicillin resistant Staphylococcus aureus strain BB 568 in combination with oxacillin; Experiment 1. An outline of the steps: (§1)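 Oxacillin MIC measured with test compound held at a fixed 25 mg/L, using doubling dilutions of oxacillin. Broth microdilution with about 10⁴ cfu per well in Mueller-Hinton broth plus 2% w/v NaCl. MIC read after 24 h at 35 °C. S. aureus ATCC29213 served as standard. Two separate experiments reported.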

Assay [2] concerns Staphylococcus aureus. The assay can be described thus: Minimum inhibitory concentration against methicillin resistant Staphylococcus aureus strain EMRSA 16. An outline of the steps: (§2)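 Intrinsic activity by broth microdilution. Inoculum about 10⁴ cfu per well in Mueller-Hinton broth with 2% w/v NaCl, doubling dilutions of compound. MIC read after 24 h at 35 °C. S. aureus ATCC29213 served as standard strain.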

The test system of assay [3] is Staphylococcus aureus. The assay can be described thus: Minimum inhibitory concentration against methicillin resistant Staphylococcus aureus strain EMRSA 16 in combination with oxacillin. An outline of the steps: as §1
For assay [4], the system named is Staphylococcus aureus. Nature of the assay: Minimum inhibitory concentration against methicillin resistant Staphylococcus aureus strain BB 568 in combination with oxacillin; Experiment 2. An outline of the steps:
as §1

The test system of assay [5] is Staphylococcus aureus. Nature of the assay: Minimum inhibitory concentration against methicillin resistant Staphylococcus aureus strain EMRSA 15. Summed up: as §2
Assay [6] concerns Staphylococcus aureus. The assay can be described thus: Minimum inhibitory concentration against methicillin resistant Staphylococcus aureus strain EMRSA 15 in combination with oxacillin. An outline of the steps: as §1
Assay [7] relates to Staphylococcus aureus. Nature of the assay: Minimum inhibitory concentration against methicillin resistant Staphylococcus aureus strain BB 568. Summed up: as §2
Assay [8] has as its system Staphylococcus aureus. Nature of the assay: Minimum inhibitory concentration against methicillin resistant Staphylococcus aureus strain EMRSA 16 in combination with oxacillin; Experiment 1. An outline of the steps: as §1
In assay [9] the test system is Staphylococcus aureus. The assay can be described thus: Minimum inhibitory concentration against methicillin resistant Staphylococcus aureus strain EMRSA 15 in combination with oxacillin; Experiment 1. Summed up:
as §1

For assay [10], the system named is Staphylococcus aureus. Nature of the assay: Minimum inhibitory concentration against methicillin resistant Staphylococcus aureus strain EMRSA 16 in combination with oxacillin; Experiment 2. An outline of the steps:
as §1

Assay [11] concerns Staphylococcus aureus. The assay can be described thus: Minimum inhibitory concentration against methicillin resistant Staphylococcus aureus strain EMRSA 15 in combination with oxacillin; Experiment 2. An outline of the steps: as §1
Assay [12] relates to Staphylococcus aureus. Nature of the assay: Minimum inhibitory concentration against methicillin resistant Staphylococcus aureus strain BB 568 in combination with oxacillin. An outline of the steps: as §1

Values after ≈ are worked out from the molar mass of the structure shown. A value given as a limit tells only on which side of the number the result lay.

For orientation: MIC means the lowest concentration found to suppress growth. For the compound `O=C(N[C@@H]1Cc2c(O)cc(O)cc2O[C@@H]1c1ccc(O)c(O)c1)c1cc(O)c(O)c(O)c1`, the MIC in the assay on Staphylococcus aureus [1] is 4 µg/mL; with Staphylococcus aureus [2], 128 µg/mL (≈ 290 µM); with Staphylococcus aureus [3] it was 1 µg/mL; in the assay with Staphylococcus aureus [4], 8 µg/mL; in the assay with Staphylococcus aureus [5], 256 µg/mL (≈ 580 µM); in the assay on Staphylococcus aureus [6] it was ≤ 0.5 µg/mL. Besides, in the assay with Staphylococcus aureus [7], the MIC was determined as 256 µg/mL (≈ 580 µM).
With `O=C(N[C@H]1Cc2c(O)cc(O)cc2O[C@@H]1c1ccc(O)c(O)c1)c1cc(O)c(O)c(O)c1`, the MIC stood at 256 µg/mL in the assay on Staphylococcus aureus [8]; 2 µg/mL in the assay on Staphylococcus aureus [9]; 128 µg/mL (≈ 290 µM) in the assay on Staphylococcus aureus [2]; 512 µg/mL in the assay with Staphylococcus aureus [10]; 4 µg/mL with Staphylococcus aureus [11]; 64 µg/mL with Staphylococcus aureus [12]. Also, the MIC in the assay on Staphylococcus aureus [5] and in the assay with Staphylococcus aureus [7] was 256 µg/mL (≈ 580 µM) throughout.
Regarding `Cc1onc(-c2ccccc2)c1C(=O)N[C@@H]1C(=O)N2[C@@H]1SC(C)(C)[C@@H]2C(=O)O` [OXACILLIN], the figures for the MIC with Staphylococcus aureus [2], against Staphylococcus aureus [5] and against Staphylococcus aureus [7] were 512 µg/mL (≈ 1280 µM), 32 µg/mL (≈ 79.7 µM) and 256 µg/mL (≈ 638 µM), respectively.

The values above are taken from ChEMBL document CHEMBL1145257, “Synthesis and antibacterial activity of hydrolytically stable (-)-epicatechin gallate analogues for the modulation of beta-lactam resistance in Staphylococcus aureus” (2005).
